Bioassay records as filed in PubChem BioAssay.
Ecoli rRNA inh = reduced GFP signal of wild-type E. coli, primary screen, bacterial rRNA inhibitor project, GFP/RFP fluorescence, OD600, single point. E. coli WT GFP vs humanized-ribosome RFP mutants, 24 h; active compounds read low; DMSO median 0, no signal -100. GFP signal change (wild-type ribosome), % (test concentration not listed). 1.6% of 350,000 active;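 active = significant combined selectivity score with lowered wild-type GFP, culture density cut under 30%, mutant RFP and density less affected; inactive = any of these conditions unmet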
S100A4 inh HTS = inhibitors of S100A4-myosin IIA peptide binding, primary screen, biochemical, fluorescence polarization, TAMRA-MyoIIA peptide. 0.14% of 360,000 active. inhibition, % at 10.7 µM. Protein S100-A4 (Homo sapiens), P26447. AID 652163, 2013;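 active = mean inhibition of at least 70% across replicates, with every replicate also reaching that level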
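Material: S100A4 monomer (human). Medium: Calcium-containing HEPES buffer, pH 7.2. Probe or stimulus: labelled myosin peptide probe, 5 nM. Compound dosing: one concentration per compound. Timing: polarization read 5 min after assay mix addition, stable 5–60 min. Benchmarks: DMSO as neutral control, TFP as positive control.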
ERAP1 inh = human ERAP1 aminopeptidase inhibitors, primary screen, biochemical, single point, plate reader | Endoplasmic reticulum aminopeptidase 1 (Homo sapiens), Q9NZ08 | recombinant ERAP1, Leu-AMC fluorescence, 60 min | inhibition, % at 10.7 µM | 0.15% of 340,000 active | AID 652197, 2013;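 active = mean replicate inhibition of at least 30%, or all replicates individually reaching that 30% level; inactive = mean below 30% and not every replicate reaching it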;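 note: 0% = neutral control wells and 100% = L-leucinethiol positive control wells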
Target sequence (Q9NZ08 whole entry, looked up): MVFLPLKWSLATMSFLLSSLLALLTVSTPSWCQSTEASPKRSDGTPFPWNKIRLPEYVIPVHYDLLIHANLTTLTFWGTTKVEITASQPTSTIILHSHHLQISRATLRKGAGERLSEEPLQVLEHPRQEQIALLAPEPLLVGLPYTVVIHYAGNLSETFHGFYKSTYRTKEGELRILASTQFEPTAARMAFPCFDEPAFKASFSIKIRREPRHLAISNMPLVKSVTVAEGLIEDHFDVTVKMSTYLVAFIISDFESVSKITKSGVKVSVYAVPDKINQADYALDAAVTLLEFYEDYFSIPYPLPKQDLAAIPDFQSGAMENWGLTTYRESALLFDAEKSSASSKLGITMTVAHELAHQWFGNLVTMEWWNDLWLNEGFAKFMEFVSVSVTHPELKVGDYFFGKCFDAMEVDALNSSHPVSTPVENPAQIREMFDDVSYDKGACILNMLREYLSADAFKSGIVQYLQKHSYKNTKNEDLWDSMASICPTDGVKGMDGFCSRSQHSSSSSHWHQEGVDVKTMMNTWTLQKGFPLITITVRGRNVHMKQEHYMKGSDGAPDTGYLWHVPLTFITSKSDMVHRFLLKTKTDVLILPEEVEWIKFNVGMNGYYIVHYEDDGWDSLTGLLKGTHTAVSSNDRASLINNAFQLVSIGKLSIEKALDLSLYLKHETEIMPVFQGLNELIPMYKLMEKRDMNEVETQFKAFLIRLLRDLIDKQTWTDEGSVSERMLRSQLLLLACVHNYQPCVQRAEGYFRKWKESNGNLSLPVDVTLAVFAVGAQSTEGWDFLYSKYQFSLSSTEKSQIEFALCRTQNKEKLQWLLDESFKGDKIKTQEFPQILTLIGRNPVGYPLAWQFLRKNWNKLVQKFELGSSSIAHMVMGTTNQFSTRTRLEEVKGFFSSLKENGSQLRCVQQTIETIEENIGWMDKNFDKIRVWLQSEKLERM
PGC1a acetyl inh = inhibitors of PGC1a acetylation signal, primary screen, cell-based, U2OS, AlphaScreen, inhibitor mode; AlphaScreen anti-acetyl-lysine; with virally co-expressed GCN5 acetyltransferase; inhibition, % at 15.6 µM; 0.17% of 350,000 active; AID 651687, 2012;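 active = every replicate shows inhibition of at least 40%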;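 note: 0% = neutral control wells and 100% = positive control wells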
CASP6 VEID inh = human caspase-6 inhibitors, primary screen, biochemical, VEID-R110 fluorescence, single point, set 2. AID 686996, 2013. inhibition, % at 12.5 µM. P55212. 0.53% of 350,000 active. purified caspase-6, Z-VEID-R110 cleavage fluorescence;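 active = mean inhibition across replicates at least about 35%, with every replicate also reaching that limit, limit read from the data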;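 note: 0% = median of neutral control wells and 100% = no fluorescence left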
ARNT-TACC3 inh = disruptors of ARNT/TACC3 protein interaction, primary screen, biochemical, AlphaScreen, single concentration. AlphaScreen His-ARNT PAS-B/GST-TACC3 binding, luminescence; TACC3 fragment carries E629A point mutation. inhibition, % at 9.99 µM. 0.66% of 390,000 active. AID 623870, 2012;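 active = mean inhibition of replicates at least 50% and at least half of replicates each reaching 50%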;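 note: 0% = complete ARNT plus TACC3 wells and 100% = ARNT alone without TACC3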
* marks the source's active call; other numbers are inactive results; nt = no result shown; ! = not confirmed by another sample. Only some compounds are listed: those with a hit (about 2.4% of all), similar ones and a draw of the others.

SMILES	Ecoli rRNA inh	S100A4 inh HTS	ERAP1 inh	PGC1a acetyl inh	CASP6 VEID inh	ARNT-TACC3 inh
C[C@@H]1CCCCO[C@@H](CN(C)C(=O)c2ccccc2)[C@@H](C)CN([C@H](C)CO)C(=O)c2cc(NC(=O)CCC(F)(F)F)ccc2O1	5	8	-1	2	-2	-3
CCN(CC(=O)Nc1ccccc1C(F)(F)F)C(=O)Cn1c(=O)cnc2ccccc21	6	-3	32*	nt	0	-3
CCOc1ccc(C(=O)N/N=C/c2cccc3cccnc23)cc1	nt	nt	nt	3	nt	65*
COc1ccccc1-c1ccc2n(c1=O)C[C@@H]1[C@@H](CO)[C@H](C(=O)NC3CCC3)N(C(=O)C3CCC3)[C@H]21	1	5	0	nt	-1	-5
CN1C(=O)c2cc(NC(=O)c3ccccc3Cl)ccc2OC[C@@H]2O[C@H](CC(=O)NCC(F)(F)F)CC[C@@H]21	0	-2	2	nt	-1	-3
CC(=O)Nc1sc(N/N=C/c2ccc(N(C)C)cc2)nc1-c1ccc(C)cc1	-33*	-6	0	-1	-4	nt
COc1ccc(OC)c(-c2nnc3n2N=C(c2ccc(OC(F)F)c(OCC4CC4)c2)CS3)c1	-9	-4	nt	nt	-1	-4
O=C(NCc1ccco1)c1ccc(C(=O)NCc2ccco2)cc1	8	-3	1	nt	40*	-9
Cc1ccc(S(=O)(=O)Nc2ccc3c(c2)C(=O)N([C@@H](C)CO)C[C@@H](C)[C@H](CN(C)S(=O)(=O)c2ccc(C)cc2)OCCCC[C@H](C)O3)cc1	-2	5	-6	-6	-1	-13
Cc1cc(NC(=O)CSc2nc(Cc3ccccc3)c(C)[nH]2)no1	1	-3	0	-1	2	-7
NNC(=O)c1ccc(COc2ccccc2)cc1	5	7	14	8	0	-6
COc1ccc(S(=O)(=O)Nc2ccc3c(c2)C(=O)N([C@@H](C)CO)C[C@H](C)[C@H](CN(C)C)OCCCC[C@H](C)O3)cc1	3	nt	nt	5	nt	nt
O=C(C[C@@H]1C=C[C@@H](NS(=O)(=O)c2ccccc2F)[C@H](CO)O1)NCCCN1CCOCC1	1	0	0	0	3	-4
NC(=S)N/N=C/c1ccc(-c2cc(Cl)ccc2Cl)o1	-21*	2	0	nt	1	11
Cc1cccn2c(=O)c3cc(C#N)c(=NC(=O)c4ccco4)n(Cc4ccco4)c3nc12	8	-4	30	-2	67*	-2
Cc1ccc2c(c1)c1ccc3c(c1n2C)C(=O)C=CC3=O	-13	-1	1	-2	nt	-1
COc1ccc(C(=O)NCc2oc(-c3ccccc3)cc2C(=O)O)cc1	-24*	7	3	nt	6	-2
CSc1ccc2c(c1)C(N1CCN(C)CC1)Cc1ccc(F)cc1S2 (stereo not drawn)	-48*	1	8	-4	-2	nt
CC1CC(C)CN(S(=O)(=O)c2ccc(F)c(C(=O)NC3CCCCC3C)c2)C1 (stereo not drawn)	11	-2	3	1	62*	nt
Cc1ccc(S(=O)(=O)N2[C@@H](c3cccc(Cl)c3)C(C(=O)O)=CC[C@H]2c2cccc(C)c2)cc1	-23*	-3	3	nt	10	2
COC(=O)c1sccc1NC(=S)N(C)C1CCCCC1	-26*	5	nt	-4	-1	1
CC(=O)N1[C@@H]2c3ccc(/C=C/c4ccccc4)c(=O)n3C[C@H]1[C@H](CO)[C@H]2C(=O)N1CCOCC1	0	6	88*	9	4	nt
CC(=O)Nc1ccc(C=NNc2ccc([N+](=O)[O-])cc2S(=O)(=O)Nc2ccccc2C(=O)O)cc1	-6	-2	-25	nt	20	-1
O=C(CSCC(=O)NN=Cc1ccccc1O)NN=Cc1ccccc1O	-31	-4	3	0	-6	nt
COc1ccc(NC(=O)N[C@H]2CC[C@H](CCn3cc(-c4ccccn4)nn3)O[C@H]2CO)cc1	3	-2	-2	7	0	41
SMILES	Ecoli rRNA inh	S100A4 inh HTS	ERAP1 inh	PGC1a acetyl inh	CASP6 VEID inh	ARNT-TACC3 inh
Cc1nn2c(NCc3ccccn3)cc(C(C)(C)C)nc2c1-c1ccccc1	21	3	-2	0	1	0
Cc1ccccc1C(=O)Nc1ccc(C(=O)N/N=C/c2ccncc2)cc1	-29*	-2	1	-12	1	38
COc1ccc2[nH]cc(CCNC(=O)C3CC(=O)N(c4ccc(Cl)cc4)C3)c2c1 (stereo not drawn)	-24*	-2	2	8	3	-1
NNC(=O)c1[nH]c2ccc(Cl)cc2c1-c1ccccc1	-31	-1	nt	nt	-1	-4
C/C=C/c1ccc(OC(C)=O)c(OC)c1	6	0	nt	nt	2	20*
COc1ccccc1CNC(=O)COC(=O)c1ccc([N+](=O)[O-])o1	4	5	0	-5	35*	7
CCOc1ccccc1N1CCN(C(=O)c2c(C)noc2C)CC1	nt	nt	nt	-1	nt	0
CCOc1ccc(CCNC(=O)c2ccc(CS(=O)Cc3ccc(Cl)cc3)o2)cc1OCC (stereo not drawn)	-32*	3	1	3	1	7
CC1=NN(c2ccc(C(=O)O)cc2)C(=O)/C1=C\c1ccc(OC(=O)c2cccs2)cc1	5	0	-2	1	52*	28
NC(=NCCc1c[nH]c2ccccc12)NC(=O)c1ccc(F)cc1	-33*	4	-2	-13	2	11
COc1ccc(-c2cc(=O)[nH][nH]2)cc1OC	nt	nt	nt	7	nt	50*
COc1cccc2c1C(=O)c1c(O)c3c(c(O)c1C2=O)C[C@@](O)(C(=O)CO)C[C@@H]3O[C@H]1C[C@H](N)[C@@H](O)[C@H](C)O1	nt	nt	nt	-24	nt	22
COc1ccc(NC(=O)N2C[C@@H](O)COC[C@@H]3O[C@H](CC(=O)NC4Cc5ccccc5C4)CC[C@H]32)cc1	4	7	0	0	-1	3
C[C@H](CO)N1C[C@H](C)[C@H](CN(C)C)Oc2ccc(NC(=O)Nc3ccc(F)cc3)cc2C1=O	-2	0	0	3	-1	46*
COc1cccc(N2C(=O)C3C(C2=O)C3(c2ccccc2)c2ccccc2)c1 (stereo not drawn)	-33*	-4	2	nt	-5	1
CN1CCN(c2nc(-c3cccnc3)nc3scc(-c4ccccc4)c23)CC1	-22*	-2	2	-1	-6	5
C[C@@H]1CN([C@@H](C)CO)C(=O)c2cc(NC(=O)Nc3ccc(C(F)(F)F)cc3)ccc2O[C@@H](C)CCCCO[C@H]1CN(C)Cc1ccccc1	3	-1	-2	-26	-2	-1
